Source: ChEMBL document CHEMBL1142964, “Synthesis and biological evaluation of [18F]bicalutamide, 4-[76Br]bromobicalutamide, and 4-[76Br]bromo-thiobicalutamide as non-steroidal androgens for prostate cancer imaging” (J Med Chem, 2007)

Legend:
Kidney [1] = experiment: Biodistribution in kidney of iv dosed testis-intact Sprague-Dawley rat after 1 hr block; assay type: ADME, organism-based; conditions: in vivo
How it was run: (§1)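 76Br-tracer in 10% ethanol-saline, given iv by tail vein to mature male Sprague-Dawley rats (250 g) castrated 7 days before. Doses were 4 µCi/animal (1 h) and 7 µCi/animal (18 h). Block group used testes-intact rats, with the AR saturated by endogenous androgen. Five animals per group. Tissues were excised, weighed, saline-washed, blotted and counted. %ID/g was taken against injected-dose standards.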

[2] = Biodistribution in muscle of iv dosed Sprague-Dawley rat after 18 hrs; assay type: ADME, organism-based, Muscle tissue; conditions: read-out: Drug uptake; how it was run: as §1
[3] = Biodistribution in liver of iv dosed Sprague-Dawley rat after 18 hrs; assay type: ADME, organism-based; conditions: read-out: Drug uptake; how it was run: as §1
Muscle tissue [4] = experiment: Biodistribution in muscle of iv dosed testis-intact Sprague-Dawley rat after 18 hrs block; assay type: ADME, organism-based; conditions: in vivo; how it was run: as §1
[5] = Biodistribution in kidney of iv dosed CWR22 tumor bearing mouse with 17alpha-methyltestosterone-induced androgen block after 90 min; assay type: ADME, organism-based; conditions: human, in vivo, 1.5 h
How it was run: (§2)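 Mature male mice (25 g) bearing flank CWR22 prostate tumors received DES (0.2 mg in 0.1 mL sesame oil, sc) 24 and 3 h before the tracer. 76Br-tracer, 6 µCi/animal in 10% ethanol-saline, was given iv by tail vein. Mice were killed at 30 or 90 min. Block set was co-injected with 8 µg 17α-methyltestosterone. Five animals per point. Results are %ID/g.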

Muscle tissue [6] = experiment: Biodistribution in muscle of iv dosed testis-intact Sprague-Dawley rat after 1 hr block; assay type: ADME, organism-based; conditions: in vivo; how it was run: as §1
[7] = Biodistribution in liver of iv dosed CWR22 tumor bearing mouse with 17alpha-methyltestosterone-induced androgen block after 90 min; assay type: ADME, organism-based; conditions: human, in vivo, 1.5 h; how it was run: as §2
[8] = Ratio of drug uptake in prostate to blood in iv dosed Sprague-Dawley rat after 1 hr; assay type: ADME, organism-based, Prostate gland
How it was run: (§3)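 Castrated male Sprague-Dawley rats were dosed iv (tail vein) with 4 µCi 76Br-tracer in 10% ethanol-saline and killed at 1 h, five per group. Tissues were weighed and counted and %ID/g calculated against dose standards. Ratios are prostate %ID/g over blood or muscle %ID/g.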

Blood [9] = experiment: Biodistribution in blood of iv dosed testis-intact Sprague-Dawley rat after 1 hr block; assay type: ADME, organism-based; conditions: in vivo; how it was run: as §1
[10] = Biodistribution in blood of iv dosed CWR22 tumor bearing mouse with 17alpha-methyltestosterone-induced androgen block after 90 min; assay type: ADME, organism-based; conditions: human, read-out: Drug uptake; how it was run: as §2
[11] = Biodistribution in muscle of iv dosed CWR22 tumor bearing mouse after 30 min; assay type: ADME, organism-based, Muscle tissue; conditions: human, read-out: Drug uptake; how it was run: as §2
[12] = Biodistribution in kidney of iv dosed CWR22 tumor bearing mouse after 30 min; assay type: ADME, organism-based; conditions: human, read-out: Drug uptake; how it was run: as §2
Bone [13] = experiment: Biodistribution in bone of iv dosed testis-intact Sprague-Dawley rat after 18 hrs block; assay type: ADME, organism-based, Bone element; conditions: in vivo; how it was run: as §1
[14] = Biodistribution in kidney of iv dosed Sprague-Dawley rat after 1 hr; assay type: ADME, organism-based; conditions: read-out: Drug uptake; how it was run: as §1
Prostate gland [15] = experiment: Biodistribution in prostate of iv dosed testis-intact Sprague-Dawley rat after 1 hr block; assay type: ADME, organism-based; conditions: in vivo; how it was run: as §1
Prostate gland [16] = experiment: Biodistribution in prostate of iv dosed testis-intact Sprague-Dawley rat after 18 hrs block; assay type: ADME, organism-based; conditions: in vivo; how it was run: as §1
Blood [17] = experiment: Biodistribution in blood of iv dosed testis-intact Sprague-Dawley rat after 18 hrs block; assay type: ADME, organism-based; conditions: in vivo; how it was run: as §1
[18] = Biodistribution in kidney of iv dosed Sprague-Dawley rat after 18 hrs; assay type: ADME, organism-based; conditions: read-out: Drug uptake; how it was run: as §1
[19] = Ratio of drug uptake in prostate to muscle in iv dosed Sprague-Dawley rat after 1 hr; assay type: ADME, organism-based, Prostate gland; conditions: in vivo; how it was run: as §3
[20] = Biodistribution in blood of iv dosed Sprague-Dawley rat after 1 hr; assay type: ADME, organism-based; conditions: read-out: Drug uptake; how it was run: as §1
[21] = Biodistribution in muscle of iv dosed CWR22 tumor bearing mouse after 60 min; assay type: ADME, organism-based, Muscle tissue; conditions: human, read-out: Drug uptake
[22] = Biodistribution in liver of iv dosed Sprague-Dawley rat after 1 hr; assay type: ADME, organism-based; conditions: read-out: Drug uptake; how it was run: as §1
[23] = Biodistribution in kidney of iv dosed CWR22 tumor bearing mouse after 60 min; assay type: ADME, organism-based; conditions: human, read-out: Drug uptake
[24] = Biodistribution in blood of iv dosed Sprague-Dawley rat after 18 hrs; assay type: ADME, organism-based; conditions: read-out: Drug uptake; how it was run: as §1
[25] = Biodistribution in blood of iv dosed CWR22 tumor bearing mouse after 30 min; assay type: ADME, organism-based; conditions: human, read-out: Drug uptake; how it was run: as §2
[26] = Biodistribution in tumor of iv dosed CWR22 tumor bearing mouse after 60 min; assay type: ADME, organism-based; conditions: human, read-out: Drug uptake
[27] = Biodistribution in prostate of iv dosed CWR22 tumor bearing mouse with 17alpha-methyltestosterone-induced androgen block after 90 min; assay type: ADME, organism-based, Prostate gland; conditions: human, read-out: Drug uptake; how it was run: as §2
[28] = Biodistribution in prostate of iv dosed Sprague-Dawley rat after 1 hr; assay type: ADME, organism-based, Prostate gland; conditions: read-out: Drug uptake; how it was run: as §1
[29] = Biodistribution in liver of iv dosed CWR22 tumor bearing mouse after 30 min; assay type: ADME, organism-based; conditions: human, read-out: Drug uptake; how it was run: as §2
Bone [30] = experiment: Biodistribution in bone of iv dosed testis-intact Sprague-Dawley rat after 1 hr block; assay type: ADME, organism-based, Bone element; conditions: in vivo; how it was run: as §1
[31] = Biodistribution in tumor of iv dosed CWR22 tumor bearing mouse after 30 min; assay type: ADME, organism-based; conditions: human, read-out: Drug uptake; how it was run: as §2
[32] = Biodistribution in tumor of iv dosed CWR22 tumor bearing mouse with 17alpha-methyltestosterone-induced androgen block after 90 min; assay type: ADME, organism-based; conditions: human, in vivo, 1.5 h; how it was run: as §2
[33] = Biodistribution in prostate of iv dosed Sprague-Dawley rat after 18 hrs; assay type: ADME, organism-based, Prostate gland; conditions: read-out: Drug uptake; how it was run: as §1
[34] = Biodistribution in bone of iv dosed Sprague-Dawley rat after 1 hr; assay type: ADME, organism-based, Bone element; conditions: read-out: Drug uptake; how it was run: as §1
[35] = Biodistribution in liver of iv dosed CWR22 tumor bearing mouse after 60 min; assay type: ADME, organism-based; conditions: human, read-out: Drug uptake
[36] = Biodistribution in blood of iv dosed CWR22 tumor bearing mouse after 60 min; assay type: ADME, organism-based; conditions: human, in vivo, 1 h
[37] = Biodistribution in prostate of iv dosed CWR22 tumor bearing mouse after 30 min; assay type: ADME, organism-based, Prostate gland; conditions: human, read-out: Drug uptake; how it was run: as §2
[38] = Biodistribution in bone of iv dosed Sprague-Dawley rat after 18 hrs; assay type: ADME, organism-based, Bone element; conditions: read-out: Drug uptake; how it was run: as §1
[39] = Biodistribution in liver of iv dosed testis-intact Sprague-Dawley rat after 1 hr block; assay type: ADME, organism-based; conditions: male, read-out: Drug uptake; how it was run: as §1
[40] = Biodistribution in muscle of iv dosed Sprague-Dawley rat after 1 hr; assay type: ADME, organism-based, Muscle tissue; conditions: read-out: Drug uptake; how it was run: as §1
Kidney [41] = experiment: Biodistribution in kidney of iv dosed testis-intact Sprague-Dawley rat after 18 hrs block; assay type: ADME, organism-based; conditions: in vivo; how it was run: as §1
[42] = Biodistribution in muscle of iv dosed CWR22 tumor bearing mouse with 17alpha-methyltestosterone-induced androgen block after 90 min; assay type: ADME, organism-based; conditions: human, read-out: Drug uptake; how it was run: as §2
Liver = experiment: Biodistribution in liver of iv dosed testis-intact Sprague-Dawley rat after 18 hrs block; assay type: ADME, organism-based; conditions: in vivo; how it was run: as §1
[43] = Biodistribution in prostate of iv dosed CWR22 tumor bearing mouse after 60 min; assay type: ADME, organism-based, Prostate gland; conditions: human, read-out: Drug uptake
Androgen receptor = target: T1, Androgen receptor (Rattus norvegicus, UniProt P15207); experiment: Binding affinity to rat AR
T1 sequence (P15207 whole entry): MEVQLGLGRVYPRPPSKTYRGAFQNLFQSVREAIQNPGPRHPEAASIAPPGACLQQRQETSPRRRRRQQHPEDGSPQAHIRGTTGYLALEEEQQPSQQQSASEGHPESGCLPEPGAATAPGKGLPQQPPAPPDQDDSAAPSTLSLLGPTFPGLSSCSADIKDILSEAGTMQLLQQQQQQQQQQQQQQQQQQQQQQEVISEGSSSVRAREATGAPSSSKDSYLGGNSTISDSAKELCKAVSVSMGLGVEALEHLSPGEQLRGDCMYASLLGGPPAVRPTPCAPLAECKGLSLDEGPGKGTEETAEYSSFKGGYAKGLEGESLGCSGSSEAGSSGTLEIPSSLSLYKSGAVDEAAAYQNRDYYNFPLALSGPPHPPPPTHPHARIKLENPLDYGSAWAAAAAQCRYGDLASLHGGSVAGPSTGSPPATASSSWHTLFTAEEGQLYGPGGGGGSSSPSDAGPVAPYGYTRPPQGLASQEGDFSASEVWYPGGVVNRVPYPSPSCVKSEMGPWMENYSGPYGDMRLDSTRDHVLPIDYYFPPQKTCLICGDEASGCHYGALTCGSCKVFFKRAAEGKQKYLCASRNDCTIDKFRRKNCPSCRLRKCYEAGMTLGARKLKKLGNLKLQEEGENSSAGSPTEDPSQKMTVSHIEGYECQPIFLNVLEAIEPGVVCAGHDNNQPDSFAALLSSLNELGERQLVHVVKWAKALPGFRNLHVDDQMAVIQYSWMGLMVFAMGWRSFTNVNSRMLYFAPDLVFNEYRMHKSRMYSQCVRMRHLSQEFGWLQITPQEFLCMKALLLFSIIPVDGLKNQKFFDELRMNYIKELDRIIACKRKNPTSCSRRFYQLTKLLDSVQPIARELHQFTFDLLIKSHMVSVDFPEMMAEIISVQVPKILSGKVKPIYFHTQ

CC(O)(CS(=O)(=O)c1ccc([76Br])cc1)C(=O)Nc1ccc(C#N)c(C(F)(F)F)c1 (stereo not given)
Drug uptake (Kidney [1]): 1 % ID/g
tissue uptake at 18 h [2]: 0.15 %ID/g
tissue uptake at 18 h [3]: 0.56 %ID/g
Drug uptake (Muscle tissue [4]): 0.11 % ID/g
Drug uptake [5]: 7.6 % ID/g
Drug uptake (Muscle tissue [6]): 0.38 % ID/g
Drug uptake [7]: 14 % ID/g
Kp at 1 h [8]: 1.8
Drug uptake (Blood [9]): 0.62 % ID/g
tissue uptake at 1.5 h [10]: 3 %ID/g
tissue uptake at 0.5 h [11]: 2.5 %ID/g
tissue uptake at 0.5 h [12]: 7.2 %ID/g
Drug uptake (Bone [13]): 0.12 % ID/g
tissue uptake at 1 h [14]: 1 %ID/g
Drug uptake (Prostate gland [15]): 0.68 % ID/g
Drug uptake (Prostate gland [16]): 0.22 % ID/g
Drug uptake (Blood [17]): 0.29 % ID/g
tissue uptake at 18 h [18]: 0.36 %ID/g
Ratio [19]: 2.9
tissue uptake at 1 h [20]: 0.56 %ID/g
tissue uptake at 1 h [21]: 2.9 %ID/g
tissue uptake at 1 h [22]: 2.1 %ID/g
tissue uptake at 1 h [23]: 7.8 %ID/g
tissue uptake at 18 h [24]: 0.34 %ID/g
tissue uptake at 0.5 h [25]: 2.7 %ID/g
tissue uptake at 1 h [26]: 3.8 %ID/g
tissue uptake at 1.5 h [27]: 3.4 %ID/g
tissue uptake at 1 h [28]: 1 %ID/g
tissue uptake at 0.5 h [29]: 15 %ID/g
Drug uptake (Bone [30]): 0.31 % ID/g
tissue uptake at 0.5 h [31]: 2.5 %ID/g
Drug uptake [32]: 4.5 % ID/g
tissue uptake at 18 h [33]: 0.27 %ID/g
tissue uptake at 1 h [34]: 0.28 %ID/g
tissue uptake at 1 h [35]: 18 %ID/g
Drug uptake [36]: 3.5 % ID/g
tissue uptake at 0.5 h [37]: 2.2 %ID/g
tissue uptake at 18 h [38]: 0.13 %ID/g
tissue uptake at 1 h [39]: 2.5 %ID/g
tissue uptake at 1 h [40]: 0.34 %ID/g
Drug uptake (Kidney [41]): 0.26 % ID/g
tissue uptake at 1.5 h [42]: 2.8 %ID/g
Drug uptake (Liver): 0.36 % ID/g
tissue uptake at 1 h [43]: 2.8 %ID/g

CC(O)(CS(=O)(=O)c1ccc(Br)cc1)C(=O)Nc1ccc(C#N)c(C(F)(F)F)c1 (stereo not given)
Kd (Androgen receptor): 110 nM
